PMC5363680 (Molecular Therapy. Nucleic Acids, 2017)

Columns and labels:
[1] = tested on: luc2 gene in U87 MG-luc2 cells; assay: luc2 gene downregulation after CPP-mediated siRNA delivery; type: cell-based, human; conditions: MR30, 25 nM siRNA, 10% FBS media, 24 hr post treatment
[2] = tested on: U87 cells; assay: LDH leakage; type: cell-based, human; conditions: reduced serum media, 6 hr, complexes and free peptide at a higher concentration
Summary of the method: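 U87 cells grown 24 hr in serum-containing medium, then switched to serum-free conditions: medium removed and complexes or free peptide added, diluted 1:10 in medium. Controls were untreated cells, 0.1% Triton X-100 and cell-free wells. After 6 hr at 37°C, 5% CO2, LDH activity (CytoTox-ONE) was measured per kit protocol and normalized to controls.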

[3] = tested on: U87 cells; assay: Neutral red lyso-toxicity assay, serum-free conditions; type: cell-based, human; conditions: reduced serum media, 6 hr, CPP and CPP/siRNA complexes at higher concentrations
Summary of the method: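 U87 cells grown 24 hr in serum-containing medium, then medium replaced by complexes or peptide diluted 1:10 in reduced-serum medium. Controls were untreated cells, 10 μM chloroquine and cell-free wells. Neutral red dye added and incubated 6 hr at 37°C, 5% CO2. Cells then washed with PBS, detection solution added for 10 min, absorbance read at 540 nm and normalized to controls.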

[4] = target: Proteinase K (Parengyodontium album, UniProt P06873); assay: Proteinase K degradation of CPP/siRNA complexes, PicoGreen read-out; type: in vitro ADME; conditions: PF6 at MR10, same charge ratio as other CPPs
[5] = target: proteinase (Parengyodontium album, UniProt P06873); assay: Coincubation of CPP with proteinase, peptide fragments by UPLC; type: in vitro ADME; conditions: coincubation of CPP with the enzyme, 2 hr at 37°C, data not shown
proteinase, sequence (P06873 106-384): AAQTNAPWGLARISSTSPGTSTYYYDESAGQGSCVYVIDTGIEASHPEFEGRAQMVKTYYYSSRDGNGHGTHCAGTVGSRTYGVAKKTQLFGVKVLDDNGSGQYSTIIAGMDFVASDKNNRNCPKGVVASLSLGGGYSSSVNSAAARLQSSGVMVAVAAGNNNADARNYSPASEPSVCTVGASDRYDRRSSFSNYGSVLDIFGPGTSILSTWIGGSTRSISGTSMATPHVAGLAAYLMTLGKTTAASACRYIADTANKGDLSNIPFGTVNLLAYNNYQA

Proteinase K, sequence (P06873 106-384): as above

LDH leakage [2]: led to LDH leakage
stability to proteinase, times higher than with other tested CPPs [4]: 10–20 times
Substance: Stearyl-AGYLLGKINLKALAALAKKIL-NH2 [PF6]
downregulation of luc2 gene at MR30 [1]: 80%
Neutral red assay (lyso-toxicity) [3]: showed toxic and/or buffering effects
degradation of CPP by the proteinase [5]: lack of a considerable increase of detectable peptide fragments
